Reference: publication PMC12401554 (Archives of toxicology, 2023)

What was measured:
2D HepaRG cells [1] = assay: HT flow-cytometry-based MN assay in 2D HepaRG cells; format: cell-based, human; details: for Fold increase of MN formation over the vehicle control: at the maximum concentration shown in the table
[2] = ref European Chemicals Agency (ECHA) Classification and Labelling Inventory; cited from earlier work
2D HepaRG cells [3] = assay: CometChip assay; format: cell-based, human; details: 24-h exposure; for Fold increase of DNA damage over the vehicle control: at the maximum concentration shown in the table
3D HepaRG spheroids [4] = assay: CometChip assay; format: cell-based, human; details: for Outcome, CometChip assay / Fold increase of DNA damage over the vehicle control: 24-h exposure; for Fold increase of DNA damage over the vehicle control: at the maximum concentration shown in the table; for BMC50 estimate for DNA strand breakage, rank among the eight nitrosamines: PROAST exponential model
3D HepaRG spheroids [5] = assay: HT flow-cytometry-based MN assay in 3D HepaRG spheroids; format: cell-based, human; details: for Fold increase of MN formation over the vehicle control: at the maximum concentration shown in the table
Namalva cells = details: human Burkitt lymphoblastoid cell line, ref Janzowski et al. 1989; cited from earlier work
rat [6] = details: ref Lhasa Carcinogenicity Database; cited from earlier work
rat [7] = details: ref Ambient water quality criteria for nitrosamines, US Environmental Protection Agency; cited from earlier work
[8] = tested on: wild-type TK6 cells or TK6 cells transduced with human CYP1A1, 2A6, 2E1, or 3A4 genes; details: ref Li et al. 2022; cited from earlier work
3D HepaRG spheroids [9] = assay: MultiFlow DNA damage assay; format: cell-based, human; details: 3D HepaRG cultures, PROAST exponential model
How it was run: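 Spheroids were exposed for 24 h in differentiation medium containing 100 ng/ml hEGF, then kept 5 days in the same medium without test compound. They were dissociated with Accutase and stained 1 h at room temperature for γH2A.X, phospho-H3 and P53, then analysed by flow cytometry. Responses are median-fluorescence fold-changes versus vehicle. BMC50 (50% increase over vehicle; 90% CI) came from exponential-model benchmark analysis with compound as covariate.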

[10] = ref IARC Monographs, Volumes 1–133; IARC 1978; cited from earlier work
[11] = tested on: CYP2A6-expressing TK6 cells; details: ref Li et al. 2022; cited from earlier work
[12] = tested on: animal species, including frog, rodent, rabbit, and monkey; details: ref Bogovski and Bogovski 1981; cited from earlier work
Sprague–Dawley rats = details: treated 5 days each week with 1.8 or 12 mg NDIPA for 50 or 40 weeks; ref Lijinsky and Taylor 1979; cited from earlier work
3D HepaRG spheroids [13] = assay: ATP assay; format: cell-based, human; details: 24-h exposure, at concentrations up to 10 mM
How it was run: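 Differentiated HepaRG cells (passages 16–19) were seeded at 5 × 10^3 cells per spheroid in ultra-low-attachment plates. On Day 10, 7–8 spheroids were pooled per well and exposed for 24 h at 37 °C in 5% CO2, with final DMSO ≤1%. ATP was measured with the CellTiter-Glo 3D kit as % of vehicle control, from at least three independent experiments.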

2D HepaRG cells [14] = assay: ATP assay; format: cell-based, human; details: 24-h exposure, at concentrations up to 10 mM
How it was run: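 Differentiated HepaRG cells (passages 16–19) replated at 5 × 10^4 cells/well as 2D monolayers and treated 3 days after seeding. Exposure was 24 h at 37 °C in 5% CO2 in differentiation medium, with final DMSO ≤1%. Viability was read by CellTiter-Glo luminescence as %ATP relative to vehicle control, from at least three independent experiments.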

Compound | MN response (in words) (2D HepaRG cells [1]) | Outcome, MN assay (2D HepaRG cells [1]) | Fold increase of MN formation over the vehicle control (2D HepaRG cells [1]) | ECHA classification [2] | Outcome, CometChip assay (2D HepaRG cells [3]) | Fold increase of DNA damage over the vehicle control (2D HepaRG cells [3]) | Outcome, CometChip assay (3D HepaRG spheroids [4]) | Fold increase of DNA damage over the vehicle control (3D HepaRG spheroids [4]) | MN response (in words) (3D HepaRG spheroids [5]) | Outcome, MN assay (3D HepaRG spheroids [5]) | Fold increase of MN formation over the vehicle control (3D HepaRG spheroids [5]) | Gold TD50 in rat (rat [6]) | Oral rat LD50 (rat [7]) | IARC group [10] | Phosphorylation of histone H2A.X (γH2A.X) [11] | Micronucleus (MN) formation [11] | further results
O=NN1CCN(C2CCCC2)CC1 [CPNP, N-cyclopentyl-4-nitrosopiperazine] | negative | − (The ratio ≤ 1.5-fold (p ≥ 0.05 vs. vehicle control, green color)) | 1.4 fold | Carc.1B | − (The ratio ≤ 1.5-fold (p ≥ 0.05 vs. vehicle control, green color)) | 0.9 fold | + + (2 ≤ ratio < 5) | 2.3 fold | negative | − (The ratio ≤ 1.5-fold (p ≥ 0.05 vs. vehicle control, green color)) | 1.4 fold | – | – | – | – | – | –
CCCCN(CCCC)N=O [NDBA, N-nitrosodibutylamine] | – | + (1.5 ≤ ratio < 2) | 1.5 fold | Carc.2 | + + (2 ≤ ratio < 5) | 2.4 fold | + + (2 ≤ ratio < 5) | 2.8 fold | – | + + (2 ≤ ratio < 5) | 2.3 fold | 0.691 mg/kg/day | 1200 mg/kg | 2B | increased | – | Lowest concentration increasing MN formation (Namalva cells): 10 µM; Lowest concentration increasing sister chromatid exchanges (Namalva cells): 1 µM; MN frequency [8]: didn’t increase; BMC50 value for γH2A.X responses, rank among the eight nitrosamines (3D HepaRG spheroids [9]): lowest
CCN(CC)N=O [NDEA, N-nitrosodiethylamine] | – | + (1.5 ≤ ratio < 2) | 1.7 fold | Carc.1A/1B; Muta.2 | + + (2 ≤ ratio < 5) | 2.3 fold | + + (2 ≤ ratio < 5) | 2.6 fold | – | + + (2 ≤ ratio < 5) | 2.2 fold | 0.0265 mg/kg/day | 280 mg/kg | 2A | increased | induced | Number of different animal species in which tumors were induced [12]: 26
CC(C)N(N=O)C(C)C [NDIPA, N-nitrosodiisopropylamine] | negative | − (The ratio ≤ 1.5-fold (p ≥ 0.05 vs. vehicle control, green color)) | 1.1 fold | Carc.1B; Muta.1B | − (The ratio ≤ 1.5-fold (p ≥ 0.05 vs. vehicle control, green color)) | 1.1 fold | + (1.5 ≤ ratio < 2) | 1.8 fold | negative | − (The ratio ≤ 1.5-fold (p ≥ 0.05 vs. vehicle control, green color)) | 1.2 fold | – | 850 mg/kg | – | increased | – | Carcinogenicity in Sprague–Dawley rats (in words) (Sprague–Dawley rats): weak carcinogen; BMC50 estimate for DNA strand breakage, rank among the eight nitrosamines (3D HepaRG spheroids [4]): highest; Cytotoxicity (ATP assay) (3D HepaRG spheroids [13]): less than 30%; BMC50 value for γH2A.X responses, rank among the eight nitrosamines (3D HepaRG spheroids [9]): highest; Cytotoxicity (ATP assay) (2D HepaRG cells [14]): less than 30%
CN(C)N=O [NDMA, N-nitrosodimethylamine] | – | + + (2 ≤ ratio < 5) | – | Carc.1B | + + (2 ≤ ratio < 5) | – | + + + (ratio ≥ 5 (p < 0.05, red color)) | – | – | + + (2 ≤ ratio < 5) | – | – | 40 mg/kg | 2A | – | – | BMC50 estimate for DNA strand breakage, rank among the eight nitrosamines (3D HepaRG spheroids [4]): lowest; Number of different animal species in which tumors were induced [12]: 16; BMC50 estimate for %MN, rank among the five positive responses (3D HepaRG spheroids [5]; PROAST exponential model): lowest
CCN(N=O)C(C)C [NEIPA, N-nitrosoethylisopropylamine] | negative | − (The ratio ≤ 1.5-fold (p ≥ 0.05 vs. vehicle control, green color)) | 1.1 fold | Carc.1B | − (The ratio ≤ 1.5-fold (p ≥ 0.05 vs. vehicle control, green color)) | 1.5 fold | + + (2 ≤ ratio < 5) | 2.4 fold | negative | − (The ratio ≤ 1.5-fold (p ≥ 0.05 vs. vehicle control, green color)) | 1.3 fold | – | 1100 mg/kg | – | increased | induced | Cytotoxicity (ATP assay) (3D HepaRG spheroids [13]): less than 30%; Cytotoxicity (ATP assay) (2D HepaRG cells [14]): less than 30%
CN(CCCC(=O)O)N=O [NMBA, N-nitroso-N-methyl-4-aminobutyric acid] | – | − (The ratio ≤ 1.5-fold (p ≥ 0.05 vs. vehicle control, green color)) | 1.4 fold | Carc.2 | − (The ratio ≤ 1.5-fold (p ≥ 0.05 vs. vehicle control, green color)) | 1.0 fold | + + (2 ≤ ratio < 5) | 2.3 fold | – | + (1.5 ≤ ratio < 2) | 1.8 fold | 0.982 mg/kg/day | – | – | increased | induced | –
CN(N=O)c1ccccc1 [NMPA, N-nitrosomethylphenylamine] | – | − (The ratio ≤ 1.5-fold (p ≥ 0.05 vs. vehicle control, green color)) | – | Carc.2 | − (The ratio ≤ 1.5-fold (p ≥ 0.05 vs. vehicle control, green color)) | – | + + (2 ≤ ratio < 5) | – | – | + + (2 ≤ ratio < 5) | – | – | 280 mg/kg | – | increased | induced | –
